Assays:
Eg5 = biological target: T1, Eg5 (Homo sapiens, UniProt P52732); test: Microtubule gliding assay, Eg5; format: biochemical; details: 24 µM Munesib-1 or 100 µM Fift-IN
T1 sequence (P52732 1-1056): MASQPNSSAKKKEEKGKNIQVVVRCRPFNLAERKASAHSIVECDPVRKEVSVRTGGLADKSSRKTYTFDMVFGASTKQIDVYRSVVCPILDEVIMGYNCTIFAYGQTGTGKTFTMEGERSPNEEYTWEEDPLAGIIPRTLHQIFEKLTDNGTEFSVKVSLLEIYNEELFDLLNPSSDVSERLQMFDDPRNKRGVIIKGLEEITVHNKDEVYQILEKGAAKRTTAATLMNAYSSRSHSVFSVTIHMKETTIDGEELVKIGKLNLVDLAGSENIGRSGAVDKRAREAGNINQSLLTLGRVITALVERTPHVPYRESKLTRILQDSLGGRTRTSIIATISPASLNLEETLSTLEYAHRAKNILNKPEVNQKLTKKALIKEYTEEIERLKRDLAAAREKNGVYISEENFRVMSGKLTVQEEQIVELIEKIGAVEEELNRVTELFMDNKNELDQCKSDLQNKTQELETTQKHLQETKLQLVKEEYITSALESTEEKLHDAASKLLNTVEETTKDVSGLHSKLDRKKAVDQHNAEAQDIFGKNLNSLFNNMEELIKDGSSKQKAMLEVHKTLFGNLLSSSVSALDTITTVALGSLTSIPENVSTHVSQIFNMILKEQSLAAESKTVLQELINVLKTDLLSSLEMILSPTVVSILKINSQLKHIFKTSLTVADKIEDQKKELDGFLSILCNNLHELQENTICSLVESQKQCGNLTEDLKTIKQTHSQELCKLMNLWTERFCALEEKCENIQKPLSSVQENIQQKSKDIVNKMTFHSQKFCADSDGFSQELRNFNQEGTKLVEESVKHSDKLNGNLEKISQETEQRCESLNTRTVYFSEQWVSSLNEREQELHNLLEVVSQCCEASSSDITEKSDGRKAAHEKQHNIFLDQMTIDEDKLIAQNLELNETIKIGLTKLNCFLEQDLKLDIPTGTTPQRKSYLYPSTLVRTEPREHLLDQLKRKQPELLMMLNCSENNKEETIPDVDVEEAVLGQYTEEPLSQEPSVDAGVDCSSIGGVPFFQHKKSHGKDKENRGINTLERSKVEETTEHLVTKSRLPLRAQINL
Method in brief: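 Gliding assays with other motors used His6-Eg5, His6-EGFP-HSET or K560 (truncated kinesin-1), with test compound at 24 µM or 100 µM. Frames were captured every 5 s for 1 min at 100×. Velocity was the distance travelled in 1 min, from ≥15 microtubules at each of three locations (n ≥ 50 per slide).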

HeLa cells = test: Preanaphase spindle monopolarity, parental HeLa cells; format: cell-based

inhibition of microtubule gliding, Eg5 (Eg5): neither substantially inhibited
Compound: COC(=O)c1ccc2c(c1)N(C)S(=O)(=O)c1cnc(SC)nc1-2 [Munesib-1, Methyl 6-methyl-2-(methylthio)-6H-benzo[c]pyrimido[4,5-e][1,2]thiazine-8-carboxylate 5,5-dioxide]
effect on spindle assembly in parental line (HeLa cells): little effect on the parental HeLa line
